The values below come from ChEMBL document CHEMBL1135406, “Distribution of furamidine analogues in tumor cells: influence of the number of positive charges” (J Med Chem, 2002).

Broadly, the IC50 is the point on the concentration scale where inhibition reaches its midpoint.

The assay relates to B16. The assay is described as follows: Drug concentration required to inhibit B16 cell growth by 50% after 72 hours of incubation. To be noted: Mus musculus, B16, 72 h. In kind it is functional, cell-based. Put shortly:
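B16 murine melanoma cells grown in DMEM-glutaMAX with 10% FBS, penicillin and streptomycin, 37 °C, 5% CO2; harvested by trypsinization and plated 20 h before dosing. 2 × 10⁴ exponentially growing cells per well exposed to a range of drug concentrations for 72 h at 37 °C; MTS added for a further 3 h; absorbance read at 492 nm; IC50 = 50% growth inhibition.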
`CN(C)CCC/N=C(\N)c1ccc(-c2ccc(-c3ccc(/C(N)=N/CCCN(C)C)cc3)o2)cc1` yielded an IC50 of 2.5 µM.

Turning to `N=C(N)c1ccc(-c2ccc(-c3nc4ccccc4[nH]3)o2)cc1`, the half-inhibitory concentration (IC50) came out at 51.4 µM.

Molecule `c1cc(-c2ccc(-c3ccc(C4=NCCN4)cc3)o2)ccc1C1=NCCN1` returned a half-inhibitory concentration (IC50) of 1.1 µM.

`COc1ccc(-c2ccc(-c3ccc(C4=NCCN4)cc3)o2)cc1` registered a concentration for half-maximal inhibition (IC50) of 1.7 µM.

The molecule `COc1ccc(-c2ccc(-c3ccc(C(=N)N)cc3)o2)cc1` displayed an IC50 of 3.5 µM. This IC50 is about 2.1-fold higher than that of the molecule before.

As to `N=C(N)c1ccc2[nH]c(-c3ccc(-c4ccc(N)cc4)o3)nc2c1`, the IC50 was over 100 µM.

`c1ccc2[nH]c(-c3ccc(-c4ccc(C5=NCCN5)cc4)o3)nc2c1` displayed a concentration for half-maximal inhibition (IC50) of 8.6 µM.

`CN(C)CCCC(=O)Nc1ccc(-c2ccc(-c3ccc(NC(=O)CCCN(C)C)cc3)o2)cc1` returned an IC50 of 2.3 µM.

In turn, `N=C(N)c1ccc(-c2ccc(-c3nc4cc(C(=N)N)ccc4[nH]3)o2)cc1` registered a half-inhibitory concentration (IC50) of 43.2 µM.

In turn, `CN(C)CCC/N=C(\N)c1ccc(-c2ccc(-c3nc4cc(/C(N)=N/CCCN(C)C)ccc4[nH]3)o2)cc1` yielded a 50% inhibitory concentration (IC50) of over 100 µM.

Turning to `N=C(N)c1ccc(-c2ccc(-c3ccc(C(=N)N)cc3)o2)cc1` [FURAMIDINE], the concentration for half-maximal inhibition (IC50) was determined as 9.2 µM.
